Experimental data reported in ChEMBL document CHEMBL1142308, “Synthesis and structure-activity relationships of N-(3-phenylpropyl)-N'-benzylpiperazines: Potent ligands for sigma1 and sigma2 receptors” (Bioorg Med Chem, 2008).

Tests used:
[1] = Displacement of [3H]DTG from sigma2 receptor in Hartley guinea pig brain; parameters: species or system Cavia porcellus
[2] = molecular target: Delta-type opioid receptor (Mus musculus) (UniProt P32300); test: Displacement of [3H]NTI from delta opioid receptor in mouse brain; type: tissue-based; parameters: concentration or dose not given beside the values
In short: (§1)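 Brain membranes came from guinea pig for mu and kappa and from mouse for delta. Radioligands were [3H]DAMGO (mu), [3H]NTI (delta) and [3H]U69,593 (kappa). The read-out is percent displacement of radioligand binding at a single concentration of 1–2 of test compound.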

[3] = molecular target: Kappa-type opioid receptor (Cavia porcellus) (UniProt P41144); test: Displacement of [3H]U69593 from kappa opioid receptor in guinea pig brain; parameters: concentration or dose not given beside the values; in short: as §1
Cavia porcellus = organism: Cavia porcellus; test: Ratio of Ki for sigma2 receptor in Hartley guinea pig brain to Ki for sigma1 receptor in Hartley guinea pig brain
In short: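 Selectivity is expressed as the sigma2/sigma1 Ki ratio. The sigma1 Ki comes from [3H](+)-pentazocine displacement and the sigma2 Ki from [3H]DTG displacement, both in guinea pig brain. Each Ki is from Cheng-Prusoff, using Kd 2.3 nM and 23.9 nM respectively, with duplicates repeated 3–6 times.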

[4] = molecular target: T1, Sigma non-opioid intracellular receptor 1 (Cavia porcellus, UniProt Q60492); test: Displacement of [3H](+)-PTZ from sigma1 receptor in Hartley guinea pig brain
[5] = molecular target: Mu-type opioid receptor (Cavia porcellus) (UniProt P97266); test: Displacement of [3H]DAMGO from mu opioid receptor in guinea pig brain; parameters: concentration or dose not given beside the values; in short: as §1
[6] = molecular target: T1, Sigma non-opioid intracellular receptor 1; test: Displacement of [3H]pentazocine from sigma1 receptor in guinea pig membrane; type: cell membranes
[7] = molecular target: T1, Sigma non-opioid intracellular receptor 1; test: Displacement of [3H]pentazocine from sigma1 receptor in guinea pig membrane in presence of phenytoin; type: cell membranes
In short: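 [3H](+)-pentazocine sigma1 binding run as the standard assay, but with phenytoin in 0.15 M NaOH vehicle added to every tube; parallel controls received NaOH only. Trials performed in duplicate, 3–5 trials; ratio of IC50 with versus without phenytoin used for agonist/antagonist profiling.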

[8] = molecular target: Sigma non-opioid intracellular receptor 1 (Cavia porcellus) (UniProt Q60492); test: Ratio of IC50 for sigma1 receptor in absence of phenytoin to in presence of phenytoin in guinea pig membrane; type: cell membranes
In short: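 Sigma1 competition binding against [3H](+)-pentazocine in guinea pig brain homogenates, with phenytoin in 0.15 M NaOH vehicle added to every tube, alongside controls given only 0.15 M NaOH. Incubation medium was pH 7.44 at 37 °C with the NaOH additions. Ratio is IC50 without phenytoin over IC50 with it. Run in duplicate, repeated 3–6 times.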

D(2) dopamine receptor = D(2) dopamine receptor (Homo sapiens, UniProt P14416); test: Binding affinity to dopamine D2 receptor
[9] = molecular target: T2, 5-hydroxytryptamine receptor 1A (Homo sapiens, UniProt P08908); test: Binding affinity to 5HT1A receptor
T2 sequence (P08908 whole entry): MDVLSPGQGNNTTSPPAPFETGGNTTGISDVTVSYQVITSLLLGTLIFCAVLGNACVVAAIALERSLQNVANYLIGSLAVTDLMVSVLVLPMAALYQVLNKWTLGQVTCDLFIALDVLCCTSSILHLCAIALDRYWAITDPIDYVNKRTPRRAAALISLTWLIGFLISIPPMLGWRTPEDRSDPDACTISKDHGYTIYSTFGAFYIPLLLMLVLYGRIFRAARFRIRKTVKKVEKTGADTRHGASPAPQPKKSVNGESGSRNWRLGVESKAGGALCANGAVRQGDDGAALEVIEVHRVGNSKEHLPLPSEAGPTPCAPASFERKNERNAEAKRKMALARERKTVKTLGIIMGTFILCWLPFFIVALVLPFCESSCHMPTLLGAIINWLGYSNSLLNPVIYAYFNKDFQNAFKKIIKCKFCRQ

[10] = Binding affinity to sigma receptor

Kappa-type opioid receptor (Cavia porcellus), sequence (P41144 whole entry): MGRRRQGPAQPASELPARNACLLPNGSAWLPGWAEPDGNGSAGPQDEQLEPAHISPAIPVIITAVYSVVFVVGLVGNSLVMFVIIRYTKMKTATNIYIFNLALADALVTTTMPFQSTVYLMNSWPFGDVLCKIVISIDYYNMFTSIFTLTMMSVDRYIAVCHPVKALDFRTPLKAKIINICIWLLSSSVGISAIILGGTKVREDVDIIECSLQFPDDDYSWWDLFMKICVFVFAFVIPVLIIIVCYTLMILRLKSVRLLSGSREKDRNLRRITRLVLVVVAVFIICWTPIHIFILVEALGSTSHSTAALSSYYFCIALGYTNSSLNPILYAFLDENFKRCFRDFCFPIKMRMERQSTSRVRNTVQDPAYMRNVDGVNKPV
T1 sequence (Q60492 whole entry): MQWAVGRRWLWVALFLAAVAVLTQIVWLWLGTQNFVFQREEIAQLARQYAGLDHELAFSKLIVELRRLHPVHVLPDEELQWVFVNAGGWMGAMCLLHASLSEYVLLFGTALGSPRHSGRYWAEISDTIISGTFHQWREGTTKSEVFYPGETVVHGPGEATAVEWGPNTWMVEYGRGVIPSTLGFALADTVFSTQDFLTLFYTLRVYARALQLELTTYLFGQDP
Mu-type opioid receptor (Cavia porcellus), sequence (P97266 whole entry): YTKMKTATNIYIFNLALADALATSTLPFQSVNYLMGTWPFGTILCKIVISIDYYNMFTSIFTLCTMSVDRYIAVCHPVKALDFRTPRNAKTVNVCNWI
Delta-type opioid receptor (Mus musculus), sequence (P32300 whole entry): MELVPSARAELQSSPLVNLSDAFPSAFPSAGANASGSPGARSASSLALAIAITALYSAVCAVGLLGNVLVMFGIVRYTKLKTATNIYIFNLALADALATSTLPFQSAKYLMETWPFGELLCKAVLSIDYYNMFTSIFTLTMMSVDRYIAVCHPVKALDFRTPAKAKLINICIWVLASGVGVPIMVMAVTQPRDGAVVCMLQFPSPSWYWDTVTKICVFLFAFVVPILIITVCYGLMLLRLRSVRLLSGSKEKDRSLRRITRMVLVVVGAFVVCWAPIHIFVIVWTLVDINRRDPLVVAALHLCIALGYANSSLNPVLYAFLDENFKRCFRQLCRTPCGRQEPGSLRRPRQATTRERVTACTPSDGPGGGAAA
D(2) dopamine receptor, sequence (P14416 whole entry): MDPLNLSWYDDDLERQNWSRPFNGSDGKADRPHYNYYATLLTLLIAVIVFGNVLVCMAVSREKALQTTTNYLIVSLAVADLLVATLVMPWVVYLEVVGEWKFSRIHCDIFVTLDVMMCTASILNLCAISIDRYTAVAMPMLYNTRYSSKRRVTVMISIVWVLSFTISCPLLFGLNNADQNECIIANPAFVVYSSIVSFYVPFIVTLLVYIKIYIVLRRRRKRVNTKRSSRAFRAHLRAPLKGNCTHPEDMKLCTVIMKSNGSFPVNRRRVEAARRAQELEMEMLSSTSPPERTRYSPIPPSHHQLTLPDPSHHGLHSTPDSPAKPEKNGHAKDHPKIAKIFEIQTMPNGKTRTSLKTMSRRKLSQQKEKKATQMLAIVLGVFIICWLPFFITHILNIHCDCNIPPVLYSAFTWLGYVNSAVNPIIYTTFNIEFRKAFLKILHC
Sigma non-opioid intracellular receptor 1 (Cavia porcellus), sequence (Q60492 whole entry): as the sequence (Q60492 whole entry) above

SMILES: COc1ccc(CCN2CCN(CCCc3ccccc3)CC2)cc1OC [[11C]SA4503]
- Ki [1]: 89.5 nM

SMILES: COc1ccc(CN2CCN(CCCc3ccccc3)CC2)cc1
- Activity [2]: < 5%
- Activity [3]: < 5%
- Ratio Ki (Cavia porcellus): 43.2
- Ki [4]: 0.76 nM
- Ki [1]: 32.8 nM
- Activity [5]: < 5%

SMILES: O=[N+]([O-])c1cccc(CN2CCN(CCCc3ccccc3)CC2)c1
- Activity [2]: < 5%
- Activity [3]: < 5%
- Ratio Ki (Cavia porcellus): 1.7
- Ki [4]: 0.93 nM
- Ki [1]: 1.59 nM
- Activity [5]: < 5%

SMILES: Ic1cccc(CN2CCN(CCCc3ccccc3)CC2)c1
- Activity [2]: < 5%
- Activity [3]: < 5%
- Ratio Ki (Cavia porcellus): 2.6
- Ki [4]: 0.39 nM
- Ki [1]: 1.03 nM
- Activity [5]: < 5%

SMILES: COc1ccc2c(c1)[C@]13CCCC[C@@H]1[C@H](C2)N(C)CC3 [DEXTROMETHORPHAN]
- IC50 [6]: 232 nM
- IC50 [7]: 15.2 nM

SMILES: Fc1cccc(CN2CCN(CCCc3ccccc3)CC2)c1
- Activity [2]: < 5%
- Activity [3]: < 5%
- Ratio Ki (Cavia porcellus): 10.2
- Ki [4]: 1.36 nM
- Ki [1]: 13.8 nM
- Activity [5]: < 5%

SMILES: Cc1ccc(CN2CCN(CCCc3ccccc3)CC2)cc1
- Activity [2]: < 5%
- Activity [3]: < 5%
- Ratio Ki (Cavia porcellus): 15
- Ki [4]: 1.17 nM
- Ki [1]: 17.5 nM
- Activity [5]: < 5%

SMILES: O=[N+]([O-])c1ccccc1CN1CCN(CCCc2ccccc2)CC1
- Activity [2]: < 5%
- Activity [3]: < 5%
- Ratio Ki (Cavia porcellus): 1.4
- Ki [4]: 2.8 nM
- Ki [1]: 3.79 nM
- Activity [5]: < 5%

SMILES: Brc1ccccc1CN1CCN(CCCc2ccccc2)CC1
- Activity [2]: < 5%
- Activity [3]: < 5%
- Ratio Ki (Cavia porcellus): 6.9
- Ki [4]: 0.6 nM
- Ki [1]: 4.12 nM
- Activity [5]: < 5%

SMILES: c1ccc(CCCN2CCN(Cc3ccccc3)CC2)cc1
- Ratio IC50 [8]: 0.8
- IC50 (D(2) dopamine receptor): > 100 nM
- Activity [2]: < 5%
- Activity [3]: < 5%
- Ratio Ki (Cavia porcellus): 52
- Ki [4]: 0.66 nM
- IC50 [9]: > 100 nM
- Ki [1]: 34.3 nM
- IC50 [6]: 1.47 nM
- IC50 [7]: 1.89 nM
- Activity [5]: < 5%
- IC50 [10]: 20 nM

SMILES: COc1cccc(CN2CCN(CCCc3ccccc3)CC2)c1
- Activity [2]: < 5%
- Activity [3]: < 5%
- Ratio Ki (Cavia porcellus): 16.3
- Ki [4]: 0.87 nM
- Ki [1]: 14.2 nM
- Activity [5]: < 5%

SMILES: O=[N+]([O-])c1ccc(CN2CCN(CCCc3ccccc3)CC2)cc1
- Activity [2]: < 5%
- Activity [3]: < 5%
- Ratio Ki (Cavia porcellus): 8.9
- Ki [4]: 0.37 nM
- Ki [1]: 3.29 nM
- Activity [5]: < 5%
